WT yeast gro inh – growth inhibition of WT strain, primary screen, mitochondrial fusion inhibitor project, WT and mutant strains, chemical genetic | 190,000 compounds, 2.1% hits | mitochondrial fusion phenotypic screen | inhibition, % at 10 µM | AID 1362, 2008; in the data active means inhibition above about 58%; tested in S. cerevisiae
PMI activator – activators of human PMI, primary screen, biochemical, fluorescence intensity, near-Km mannose 6-phosphate. Mannose-6-phosphate isomerase (Homo sapiens), P34949. purified human PMI, coupled resazurin fluorescence, 20 min; stronger effect = higher value; 1 = vehicle control, 0 substrate-free wells. activation factor at 20 µM. 190,000 compounds, 0.005% hits;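 active means activation factor of 2 or more at 20 µM, relative to plate controls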
Target sequence (P34949 whole entry, looked up): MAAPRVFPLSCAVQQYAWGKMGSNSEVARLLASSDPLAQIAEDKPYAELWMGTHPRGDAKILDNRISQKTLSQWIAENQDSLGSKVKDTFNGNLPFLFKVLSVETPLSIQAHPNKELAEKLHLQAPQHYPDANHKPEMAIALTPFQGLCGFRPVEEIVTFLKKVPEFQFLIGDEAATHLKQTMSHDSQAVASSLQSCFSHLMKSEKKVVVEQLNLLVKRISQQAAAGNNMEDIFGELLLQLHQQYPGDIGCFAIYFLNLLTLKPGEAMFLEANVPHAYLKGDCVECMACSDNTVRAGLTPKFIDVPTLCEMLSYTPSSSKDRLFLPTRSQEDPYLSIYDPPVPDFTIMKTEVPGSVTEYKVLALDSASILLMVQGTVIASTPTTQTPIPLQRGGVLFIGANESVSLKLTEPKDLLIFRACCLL
m-calpain inh – inhibitors of pig calpain II, primary screen, biochemical, fluorogenic peptide substrate, 1536-well. purified calpain II, 30 min. inhibition, % at 16 µM. 220,000 compounds, 0.37% hits;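 active means inhibition above about 50%, limit read from the data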
Rad51 HR inh – human RAD51 strand exchange inhibitors, primary screen, biochemical, fluorescence | hRad51 DNA strand exchange, fluorescence dequenching | inhibition, % at 10 µM | 200,000 compounds, 0.085% hits | DNA repair protein RAD51 homolog 1 (Homo sapiens), Q06609;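 active means inhibition above 40% at the single screening dose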
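Test system: preformed human Rad51 ssDNA filaments. Compound dosing: single dose, 10 µM final compound. Incubation: filaments 15 min 37 °C, then compound 30 min. Technique: FRET fluorescence dequenching, excitation 485 nm, emission 520 nm. Read-out basis: percent inhibition from fluorescence, normalised to plate control and blank means. Benchmarks: plate controls and plate blanks.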
PMI act hi M6P – human PMI activators, high substrate, primary screen, biochemical, fluorescence intensity, near-saturating mannose 6-phosphate; coupled PMI enzyme assay, resazurin fluorescence, 20 min; stronger effect = higher value; 1 = untreated enzyme, 0 = substrate-free blank; AID 1216, 2008; Mannose-6-phosphate isomerase (Homo sapiens), P34949; activation factor at 20 µM; 190,000 compounds, 0.34% hits;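 active means activation factor of 2 or more at 20 µM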
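Test system: human phosphomannose isomerase with PGI, G6PDH, diaphorase coupling enzymes; Amount: PMI at 15 ng/mL final; Reagent: Mannose-6-phosphate 1.0 mM (near-saturating) plus 0.22 mM NADP+; Timing: 20 min, room temperature; Technique: resorufin fluorescence at Ex 544/Em 590 nm; Dosing: 20 µM single dose.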
Lmaj promast – Leishmania major promastigote growth inhibition, primary screen; Leishmania major promastigotes, resazurin fluorescence viability; 200,000 compounds, 9% hits; inhibition, % at 10 µM; in the data active means inhibition above about 50%;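 further: promastigotes grown with compound for 44 hours at 28 °C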
Each line names hits and unclear results; the compound was inactive in the other large screens. This is a sample that favours compounds with a hit; in the whole collection about 9.8% have one here.

O=S(=O)(Cc1ccccc1Cl)N1CCN(Cc2ccc3c(c2)OCO3)CC1	Lmaj promast 96
CC(=O)Nc1ccccc1C(=O)C(=O)Nc1ccc(C(=O)NCC2CCCO2)cc1 (centres undefined)	none
CCC(c1nnnn1Cc1ccco1)N(Cc1ccccc1OC)Cc1cc2cc(C)ccc2[nH]c1=O (centres undefined)	none
COc1ccc(C2CC(c3ccc4ccccc4c3OC(C)=O)=NN2C(C)=O)cc1 (centres undefined)	none (no result: WT yeast gro inh, PMI activator, PMI act hi M6P, Lmaj promast)
CCOC(=O)c1cnc(-n2nc(C)cc2C)nc1N1CC(C)OC(C)C1 (centres undefined)	Lmaj promast 67 (no result: WT yeast gro inh, PMI activator, m-calpain inh, PMI act hi M6P)
CCNC1=C(Cl)C(=O)c2ccccc2C1=O	m-calpain inh 50
CC(C)(C)C(=O)Nc1sc2c(c1C(=O)Nc1ccccn1)CCCC2	none
Cc1cccc(C)c1NC(=S)N1CCC(N(C)CC2CCCO2)CC1 (centres undefined)	none (no result: WT yeast gro inh)
COCCCN(CC(=O)Nc1ccc(N2CCOCC2)cc1)S(=O)(=O)c1ccc(Cl)cc1	none
Cc1ccsc1/C=N/Nc1nc(=O)[nH]nc1C	WT yeast gro inh 69.6
Cc1ccc(S(=O)(=O)NCCC(c2ccc(F)cc2)c2ccco2)cc1 (centres undefined)	Lmaj promast 56
C=C1CCN([C@@H](Cc2ccccc2)C(=O)NCc2ccc(Cl)cc2)S(=O)(=O)c2ccccc21	none (no result: WT yeast gro inh, PMI activator, m-calpain inh, PMI act hi M6P, Lmaj promast)
Cc1ccc(NC(=O)CSc2nnc(/N=C/N(C)C)s2)cc1	none (no result: Rad51 HR inh)
COc1ccc(NC(=O)c2cc(-c3ccccc3)nc3c2c(C)nn3-c2ccccc2)c(OC)c1	Lmaj promast 84
O=C(c1cc2nc(-c3ccccc3)cc(-c3ccccc3)n2n1)N1CCCC1	none (no result: Rad51 HR inh)
O=C(c1ccccc1)N1CCCC(c2ccc(Cl)cc2)=N1	none
O=C(NCCCN1CCN(c2cccc(Cl)c2)CC1)C1(S(=O)(=O)c2ccc(Cl)cc2)CC1	Lmaj promast 100
COc1ccc(CC2(CO)CCN(Cc3nc(C(C)C)cs3)CC2)cc1	Lmaj promast 91.2
CCOc1cc(CNC2CCCC2)cc(Cl)c1OCc1ccc(F)cc1	Lmaj promast 100
CC(C)C(=O)N(c1cc2sc(=O)oc2c2ccccc12)S(=O)(=O)c1cccs1	WT yeast gro inh 92, Lmaj promast 50
CC(=O)Nc1ccc(N/C(N)=N/c2nc(C)cc(C)n2)cc1	none
CC(C)c1csc(CN2CCN(Cc3ccc(F)c(F)c3)C(CCO)C2)n1 (centres undefined)	Lmaj promast 70 (no result: Rad51 HR inh)
CCn1c(=O)cc(SCC(=O)N2CCN(C3CCCCC3)CC2)c2ccccc21	Lmaj promast 51
Cc1ccc(CN2CCN(CC(=O)NC(C)c3ccc4c(c3)OCCO4)C2=O)cc1 (centres undefined)	none
C=CCN(c1ccc(C(=O)Nc2ccc(C)cc2)cc1)S(C)(=O)=O	none
O=C(NCCO)C(=O)NCC1OCCCN1S(=O)(=O)c1cccs1 (centres undefined)	Lmaj promast 56
O=S(=O)(/C=C/c1ccccc1)N1CCN(Cc2ccccc2)CC1	Lmaj promast 78
Cn1c(SCC(=O)Nc2cccc(C(=O)O)c2)nnc1-c1cc2cc(Br)ccc2o1	none
C/C(=N\NC(=O)COc1ccccc1-c1ccccc1)c1ccccn1	WT yeast gro inh 71.8, Lmaj promast 100.3
O=c1nc2ccccc2c2n1CC(CN1CCN(C(c3ccccc3)c3ccccc3)CC1)N2 (centres undefined)	Lmaj promast 66
O=C(Nc1nc2ccccc2[nH]1)C1CC1	none
CC(NC(=O)CNC(=S)N(Cc1cccs1)C1CCCC1)c1ccccc1 (centres undefined)	none
Cc1cccc(C(=O)Oc2ccc(/C=N/NC(=O)c3ccccc3O)cc2)c1	none (no result: Rad51 HR inh)
Cc1cccc(N2CCN(C(=O)C3(S(=O)(=O)c4ccc(Cl)cc4)CC3)CC2)c1C	Lmaj promast 52
CCCCc1nc2ccccc2c(=O)n1NC(=O)c1c(O)c2c(n(CC(C)C)c1=O)CCCC2	none
Cc1ccc(CN2CCN(/N=C/c3cc(Br)cc(Br)c3O)CC2)cc1	Lmaj promast 50.8
CN(C)c1cccc(C(=O)N/N=C/c2ccsc2)c1	none (no result: Rad51 HR inh)
COc1ccc(S(=O)(=O)N2CCCCCC2)cc1N(C)S(=O)(=O)c1ccc(C)cc1	Lmaj promast 51
Cc1ccc(NC(=O)/C=C/c2ccc([N+](=O)[O-])s2)c(C)c1	none
C/C(=N\NC(=O)C1CC1)c1ccc(Cl)c(Cl)c1	none
O=C(NCc1ccco1)/C(=C\c1cccnc1)NC(=O)c1ccccc1F	Lmaj promast 53
Cc1cccc2cc(C#N)c(SCC(=O)NCc3cccs3)nc12	none
CC1(C)C(=O)OC(c2c(F)c(F)c(F)c(F)c2F)C2(CCCCC2)C1=O (centres undefined)	m-calpain inh 57
COc1ccc([N+](=O)[O-])cc1NC(=O)C(C)Sc1nc(C)c(C)c(C)n1 (centres undefined)	none
CCn1c(=N)n(CC(O)c2ccccc2)c2ccccc21 (centres undefined)	none
COc1cccc(-n2nc(-c3ccnn3-c3ccc(F)cc3)c(=O)n(C)c2=O)c1	Lmaj promast 52
CC(C)CNC(=O)/C=C/c1cccs1	none
Cc1onc(-c2ccccc2)c1C(=O)Nc1nc2c(s1)CCCC2	none
Cc1cc(NC(=O)c2ccccc2Cl)no1	none
CN(C)CCNC(=O)c1ccc(COc2ccc(Cl)cc2Cl)cc1	Lmaj promast 99
Cc1ccc2cc(C(c3nnnn3C3CCCC3)N(Cc3cccnc3)Cc3ccco3)c(=O)[nH]c2c1 (centres undefined)	none
CCOc1cc(-c2c(C#N)c(N)nc3c2CCc2ccccc2-3)ccc1O	Lmaj promast 90
CC(=O)Nc1cc(C(=O)OC(C(=O)c2ccccc2)c2ccccc2)ccc1C (centres undefined)	m-calpain inh 66 (no result: Rad51 HR inh)
Cc1[nH]c2ccc(F)cc2c1CCN(Cc1ccncc1)C(=S)Nc1ccc(F)cc1	Lmaj promast 99
Cc1ccc(Nc2nnc(SCC(=O)NCCN3C(=O)CSC3=O)s2)cc1	none
Cc1ccc(C2=Nc3cccnc3C(c3ccccc3)=NN2)cc1	none
Cn1c(N)c(C(=O)COC(=O)C2CC(=O)N(Cc3ccccc3)C2)c(=O)n(C)c1=O (centres undefined)	none (no result: Rad51 HR inh)
Cc1ccc2nc(-c3ccccc3Cl)cc(C(=O)Nc3cc(C)on3)c2c1	Lmaj promast 55
COc1ccc(C2NN=C(c3ccc(C)cc3)S2)cc1OC (centres undefined)	PMI act hi M6P 2.9
O=C(c1ccc2c(c1)N(Cc1cccc(Cl)c1)C(=O)c1ccccc1S2(=O)=O)N1CCN(c2ccccn2)CC1	Lmaj promast 98

Screening data deposited in PubChem BioAssay by several laboratories.
